Measurements reported in ChEMBL document CHEMBL4118031, “Halogenated Compounds from Directed Fermentation of Penicillium concentricum, an Endophytic Fungus of the Liverwort Trichocolea tomentella” (J Nat Prod, 2017).

Columns and labels:
HT-29 = experiment: Cytotoxicity against human HT-29 cells after 3 days by sulforhodamine B assay; type: functional, cell-based; details: HT-29, 72 h
In short: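 Antiproliferative assay on HT-29 colon cancer cells following a protocol from earlier work, with paclitaxel as the positive control.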

MCF7 = experiment: Cytotoxicity against human MCF7 cells after 3 days by sulforhodamine B assay; type: functional, cell-based; details: MCF7, 72 h
In short: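 Antiproliferative assay on MCF-7 breast cancer cells following a published protocol, with camptothecin as the positive control.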

COc1cc(O)c2c(=O)c3c(C)cc(O)cc3oc2c1
IC50 (HT-29): > 20 µM | IC50 (MCF7): > 20 µM

COC1=CC(=O)C[C@@H](C)[C@]12Oc1cc(OC)cc(OC)c1C2=O
IC50 (HT-29): > 20 µM | IC50 (MCF7): > 20 µM

COC1=CC(=O)C=C(C)[C@]12Oc1cc(OC)cc(OC)c1C2=O
IC50 (HT-29): > 20 µM | IC50 (MCF7): > 20 µM

O=C(OCCO)c1ccccc1
IC50 (HT-29): > 20 µM | IC50 (MCF7): > 20 µM

O=C1C(CO)=C[C@@H](O)[C@@H](O)[C@@H]1Br
IC50 (MCF7): 9.7 µM

O=C1C(CO)=C[C@@H](O)[C@@H](O)[C@@H]1Cl
IC50 (MCF7): > 20 µM

OCc1cc(O)cc(Cl)c1O
IC50 (MCF7): 14.9 µM

OCc1cc(O)cc(Br)c1O
IC50 (MCF7): 8.4 µM

O=C1C(CO)=C[C@@H](O)[C@@H](O)[C@H]1Cl
IC50 (MCF7): > 20 µM

COc1cc(O)c(C(=O)c2c(C)cc(O)cc2OC)c(O)c1
IC50 (HT-29): > 20 µM | IC50 (MCF7): > 20 µM

COc1cc(O)c(C(=O)c2c(C)cc(O)cc2OC)c(O)c1Cl
IC50 (HT-29): > 20 µM | IC50 (MCF7): > 20 µM

O=C1C(CO)=C[C@@H](O)[C@@H](O)[C@H]1Br
IC50 (MCF7): 9.7 µM

Cc1cc(O)cc2oc3cc(Cl)cc(O)c3c(=O)c12
IC50 (MCF7): > 20 µM

COc1cc(O)c2c(=O)c3c(C)cc(O)c(O)c3oc2c1
IC50 (HT-29): > 20 µM | IC50 (MCF7): > 20 µM

OCC(O)c1ccccc1 (racemic)
IC50 (HT-29): > 20 µM | IC50 (MCF7): > 20 µM

Cc1cc(O)cc2oc(=O)c3c(O)cc(O)cc3c12 [ALTERNARIOL]
IC50 (HT-29): > 20 µM | IC50 (MCF7): > 20 µM

CC[C@@]1(O)C(=O)OCc2c1cc1n(c2=O)Cc2cc3ccccc3nc2-1 [CAMPTOTHECIN]
IC50 (MCF7): 0.073 µM

O=C1C(CO)=C[C@@H](O)[C@H]2O[C@@H]12 [EPOXYDON]
IC50 (HT-29): 14.1 µM | IC50 (MCF7): 5.7 µM

OCc1cc(O)ccc1O [GENTISYL ALCOHOL]
IC50 (HT-29): 6.4 µM | IC50 (MCF7): 17.1 µM

COC1=CC(=O)C[C@@H](C)[C@]12Oc1c(Cl)c(OC)cc(OC)c1C2=O [GRISEOFULVIN]
IC50 (HT-29): > 20 µM | IC50 (MCF7): 13.9 µM

Cc1cc(O)cc2oc3cc(O)cc(O)c3c(=O)c12 [NORLICHEXANTHONE]
IC50 (HT-29): > 20 µM | IC50 (MCF7): > 20 µM

CC(=O)O[C@H]1C(=O)[C@@]2(C)[C@H]([C@H](OC(=O)c3ccccc3)[C@]3(O)C[C@H](OC(=O)[C@H](O)[C@@H](NC(=O)c4ccccc4)c4ccccc4)C(C)=C1C3(C)C)[C@]1(OC(C)=O)CO[C@@H]1C[C@@H]2O [PACLITAXEL]
IC50 (HT-29): 0.0014 µM
